# Assay outcomes (PubChem BioAssay)
# Lipid droplet: modulators of hepatic lipid droplet formation; AML12 mouse hepatocytes, oleate lipid droplets, BODIPY imaging; inhibition, % at 6.5 µM; 240,000 tested, 0.4% active;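 active = lipid droplet intensity inhibited by at least 50%, with more than 500 cells counted; inconclusive = wells with under 300 cells, treated as cytotoxic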
#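 Assay system: AML12 hepatocytes (mouse); Probe or stimulus: oleic acid at 100 µM to induce lipid droplet formation; Dosing: compound at 6.5 µM only; Schedule: compound with oleate, overnight; Detection: fluorescence imaging, 20x objective, two fields per well; Measure: % inhibition of lipid droplet signal.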
# Redox H2O2 prof: compounds producing H2O2 with reducing agent – biochemical, NIH compound library profiling, artefact control for MLSCN library redox annotation, primary screen; DTT-dependent redox cycling H2O2, phenol red/HRP absorbance; 100% = 100 µM peroxide control, 0% = buffer; activation, % at 10 µM; 200,000 tested, 0.03% active;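 active = activation of at least 50% relative to the plate's high and low controls in the primary single-dose screen; inactive = activation below 50%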;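 also: compound incubated with DTT at 0.8 mM final as the reducing agent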
# Lmaj promast: Leishmania major promastigote growth inhibition; Leishmania major promastigotes, resazurin fluorescence viability; inhibition, % at 10 µM; 200,000 tested, 9% active; AID 1063; in the data active = inhibition above about 50%;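 also: promastigotes grown with compound for 44 hours at 28 °C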
# T cruzi repl: T. cruzi replication inhibition; inhibition, % (concentration not given with the values); T. cruzi beta-gal in NIH3T3, luminescence, 90 h; 300,000 tested, 1.4% active;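 active = mean inhibition across valid replicates above about 55%, limit read from the data; inconclusive = mean below that limit but half or more replicates reach it; inactive = mean below it, under half of replicates reach it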;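 also: signal also drops with host cell toxicity which is not excluded here; 0% = plate median of DMSO wells and 100% = zero luminescence signal; higher percent means less beta-gal luminescence so fewer parasites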
#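 Assay system: NIH/3T3 host cells with β-galactosidase reporter T. cruzi; input: 5,000 host fibroblasts per well; compound: single 50 nL compound addition per well in DMSO; timing: ≥90 h infection period, 3 h prior cell attachment; measured by: GalScreen β-gal luminescence, detergent lysis, 60 min; evaluation: percent inhibition of parasite-derived β-gal signal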
# MPTP inh: inhibitors of mitochondrial permeability transition pore. isolated mouse mitochondria, Ca2+ swelling absorbance, 30 min. inhibition, % at 10 µM. 360,000 tested, 1.4% active;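 active = inhibition of 50% or more, scaled per plate between neutral and stimulator controls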;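 also: 0% = DMSO wells given calcium and 100% = 1 mM EGTA wells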
# MPTP counter: mitochondrial membrane potential, counter-screen; inhibition, % at 10 µM; 5,000 tested, 78% active; shares compounds with MPTP inh; AID 624504; isolated mitochondria, Rhodamine 123 fluorescence; in the data active = inhibition above about 22%;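 also: 0% = DMSO vehicle and 100% = positive control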
# MPTP swell DR: dose response confirmation of mitochondrial permeability transition pore inhibitors; IC50, µM; AID 651561; 780 tested, 58% active; isolated mitochondria swelling, absorbance; shares compounds with MPTP inh; in the data active = IC50 below about 20 µM
# MPTP cs DR: MPTP inhibitor counter-screen activity, dose response; shares compounds with MPTP inh; isolated mitochondria counterscreen, fluorescence read-out; IC50, µM; 780 tested, 49% active; AID 651564; in the data active = IC50 below about 80 µM
# An asterisk follows results filed as active; i = inactive; ? = inconclusive; . = no result shown. The full list was thinned out, with hits kept by preference.
SMILES,Lipid droplet,Redox H2O2 prof,Lmaj promast,T cruzi repl,MPTP inh,MPTP counter,others
COc1ccc(Nc2nnc(-c3ccc(O)cc3)c3ccccc23)cc1C(N)=O,-9.4,-2.8,-3.0,2.4,-1.5,.,
CCN(CC)S(=O)(=O)c1ccc(OCC(=O)NC(=O)Cc2ccccc2)c([N+](=O)[O-])c1,.,.,.,.,0.5,.,
CC(=O)N1CCc2cc(S(=O)(=O)NCCC3=CCCCC3)ccc21,.,-0.1,-6.5,-13.9,61.1*,81.7*,
N=c1oc2cc(O)ccc2cc1C(=O)Nc1ccc(Br)cc1,-0.5,.,.,-5.5,61.4*,78.2*,
O=C(CSc1nnc2c(n1)[nH]c1ccccc12)Nc1cccc(S(=O)(=O)N2CCOCC2)c1,-6.0,.,.,1.4,51.5*,35.0*,
Cc1ccc(NC(=S)Nc2ccc(Cl)c(Cl)c2)c(OC(F)F)c1,-10.1,0.3,7.2,-13.3,100.3*,90.5*,
COc1cccc(/C=C2/Sc3ccc(C(=O)NCCN4CCCC4)cc3NC2=O)c1,2.8,.,.,20.4,55.4*,-19.3,MPTP swell DR=5.96*;MPTP cs DR=77.4*
O=C(/C=C/c1ccco1)Oc1cc(Br)cc(/C=N/NC(=O)c2ccccc2O)c1,12.6,0.3,99.4*,7.1,65.9*,62.6*,
COC(=O)Cc1ccc2sc(-c3ccccc3)nc2c1,6.2,0.2,6.3,-22.4,-0.2,.,
CCCCCOc1ccc2oc(=O)c3c(c2c1)CCCN3C(=O)CN1CCCC(C(=O)OCC)C1 (stereo not drawn),-42.7,0.2,18.6,11.0,7.1,.,
Cc1ccccc1OCCNC(=O)CSc1ccc(C(F)(F)F)cc1[N+](=O)[O-],-3.0,-0.1,-3.2,-5.5,93.1*,73.4*,
Cc1cc2cc(CCNC(=O)CCc3ccccc3)c(=O)[nH]c2cc1C,6.1,.,.,6.2,0.3,.,
O=c1[nH]cnc2c1ncn2C1OC(CO)CC1F (stereo not drawn),.,.,.,.,-1.8,.,
COc1ccc(-n2c(C)cc(-c3csc(N)n3)c2C)cc1,-1.1,0.7,-1.8,7.8,0.8,.,
O=C(NCC(c1ccco1)N1CCN(c2ccc(F)cc2)CC1)c1ccc2c(c1)OCO2 (stereo not drawn),.,.,.,14.5,-2.6,.,
O=C(NC1C/C(=N/O)c2cc3c(cc21)OCO3)C(F)(F)F (stereo not drawn),9.1,-1.9,-4.8,-8.0,145.0*,-7.5,MPTP swell DR=>100;MPTP cs DR=>80
S=C(Nc1ccc(Oc2ccccc2)cc1)N1CCN(c2ccccn2)CC1,.,-0.5,-0.3,-7.5,79.5*,78.6*,
CN(c1ccccc1)S(=O)(=O)c1ccc(C(=O)N2CCN(c3ccccc3)CC2)cc1,.,.,.,.,-0.9,.,
COc1ccccc1N1CCN(C(=O)c2coc(=O)c(Br)c2)CC1,14.2,.,.,-2.3,17.2,.,
CN1/C(=C\C=C2/SC(=S)N(CC(=O)O)C2=O)C(C)(C)c2ccccc21,22.1,-1.6,46.9,24.8,75.1*,12.4,
O=C(Nc1cccc(Cl)c1)Nc1ccnc(-c2cccnc2)n1,12.5,-1.8,46.5,30.7,76.7*,87.4*,
O=C(NCc1ccc(Cl)cc1)C1CCN(S(=O)(=O)c2ccc(F)cc2)CC1,0.0,-3.4,-2.8,17.4,-1.1,.,
COc1cccc(/C=C2/Sc3ccc(C(=O)NCCCN4CCCC4)cc3NC2=O)c1,19.4,.,.,30.9,-1.1,.,
N#CNC(=Nc1cccc(F)c1)SCc1cccc(F)c1,-39.3,0.3,1.9,-18.5,84.0*,73.8*,
CCCn1c(=O)c2[nH]c(-c3ccc(OCC(=O)Nc4ccc(C#N)cc4)cc3)nc2n(CCC)c1=O,.,.,.,.,1.5,.,
SMILES,Lipid droplet,Redox H2O2 prof,Lmaj promast,T cruzi repl,MPTP inh,MPTP counter,others
FC(F)(F)c1cccc(NC(=S)NCc2ccc(Cl)cc2)c1,-30.7,-0.6,1.0,46.5,78.4*,88.4*,
Cc1ccc(S(=O)(=O)NCCC(=O)Nc2ccc(Cl)c(Cl)c2)cc1,3.7,-0.3,11.7,1.5,89.6*,87.2*,
Cc1nc2ccccc2c(C)c1C(=O)c1ccccc1,2.5,-0.4,-4.1,-2.2,1.6,.,
CSc1nc(-c2ccc(Cl)cc2Cl)[nH]c(=O)c1C#N,40.5,-1.0,0.5,-3.8,88.0*,88.7*,
COc1ccc(NC(=S)NCCC(c2ccccc2)c2ccccc2)c(OC)c1,-10.4,1.8,4.9,-5.7,0.3,.,
COc1cc(/C=N\NC(=O)CNC(=O)C2COc3ccccc3O2)ccc1O (stereo not drawn),-0.9,0.1,-0.1,3.6,-0.3,.,
COc1ccccc1NS(=O)(=O)c1cc(NC(=O)c2ccc(Cl)nc2)ccc1Cl,-16.0,-0.1,12.2,2.6,55.6*,72.4*,
Cn1c2c(c(=O)n(C)c1=O)C(C(F)(F)F)(C(F)(F)F)N=C(c1ccccc1Cl)N2,0.7,1.6,1.7,5.1,4.6,.,
COC(=O)/C=C1\SC(=Nc2ccc(Cl)c(Cl)c2)NC1=O,-9.8,0.0,-2.0,5.9,95.0*,51.9*,
CCOc1ccccc1OCC(=O)NNC(=O)Cn1cnc2c1c(=O)n(C)c(=O)n2C,-7.2,-1.7,-14.1,-1.5,-0.7,.,
CC(C)CSC1=NSC2=NC(=O)/C(=C\c3ccccc3)C(=N)N12,6.8,-0.9,0.9,16.7,72.6*,90.5*,
O=C(CSc1nncn1-c1ccccc1)Nc1cc(F)ccc1F,-2.4,.,.,9.3,1.2,.,
Cc1ccc2[nH]c(=O)c(CN(CCCN(C)C)C(=S)NCCc3ccccc3)cc2c1,4.0,0.3,75.7*,84.4*,85.7*,-9.7,MPTP swell DR=11.9*;MPTP cs DR=>80
Cc1cc(C)n(-c2nc(Nc3ccccc3)nc(-n3nc(C)cc3C)n2)n1,.,2.8,-5.5,-2.8,2.9,.,
Oc1ccccc1-c1cc(-c2cccc(F)c2)n[nH]1,.,2.0,13.3,-3.2,58.2*,70.6*,
c1ccc(OCCCN2CCCC2)cc1,23.2,0.1,-0.3,8.1,-0.7,.,
CCN(CC)S(=O)(=O)c1ccc(NC(=O)COC(=O)c2ccc(NC(=O)CC#N)cc2)cc1,-5.1,-0.1,-1.3,-7.5,-0.4,.,
Cc1ccc(-c2csc(N3CCC(C(N)=O)CC3)n2)cc1,.,.,.,.,0.2,.,
CC(=O)N1c2ccc(S(=O)(=O)N(C)CC(=O)NCc3ccc(C)cc3)cc2CC1C (stereo not drawn),-13.1,.,.,14.1,-0.6,.,
COC(=O)c1ccc(CSc2nnc(NC(=O)C3CC(=O)N(c4ccc5c(c4)OCCO5)C3)s2)cc1 (stereo not drawn),-4.6,0.0,-5.2,-22.8,-20.4,.,
Cc1cc(C)n2nc(C(=O)OCC(=O)N3CC(C)CC(C)C3)nc2n1 (stereo not drawn),.,.,.,-0.9,-0.1,.,
